Test results from ChEMBL document CHEMBL2346593, “Novel adamantyl cannabinoids as CB1 receptor probes” (J Med Chem, 2013).

system: not listed separately; test: Selectivity ratio of Ki for mouse CB2 receptor to Ki for rat CB1 receptor

Structure (SMILES) | Ratio Ki
CC1(C)Oc2cc(C34CC5CC(CC(C5)C3)C4)cc(O)c2[C@@H]2C[C@H](CC#N)CC[C@H]21 | 1.8
CC1(C)Oc2cc(C34CC5CC(CC(C5)C3)C4)cc(O)c2[C@@H]2C[C@@H](CCO)CC[C@H]21 | 0.5
CC1(C)Oc2cc(C34CC5CC(CC(C5)C3)C4)cc(O)c2[C@@H]2C[C@@H](C=O)CC[C@H]21 | 0.4
CC1(C)Oc2cc(C34CC5CC(CC(C5)C3)C4)cc(O)c2[C@@H]2C[C@H](CCO)CC[C@H]21 | 4.5
CC1(C)Oc2cc(C34CC5CC(CC(C5)C3)C4)cc(O)c2[C@@H]2C[C@H](CC=O)CC[C@H]21 | 2.6
CC(C)(C)C(=O)OCC1=CC[C@@H]2[C@@H](C1)c1c(O)cc(C34CC5CC(CC(C5)C3)C4)cc1OC2(C)C | 7.6
CC1(C)Oc2cc(C34CC5CC(CC(C5)C3)C4)cc(O)c2[C@@H]2C[C@H](C=O)CC[C@H]21 | 0.5
CC1(C)Oc2cc(C34CC5CC(CC(C5)C3)C4)cc(O)c2[C@@H]2C[C@@H](CO)CC[C@H]21 | 2.2
CO/C=C\[C@@H]1CC[C@@H]2[C@@H](C1)c1c(O)cc(C34CC5CC(CC(C5)C3)C4)cc1OC2(C)C | 2.9
CC1(C)Oc2cc(C34CC5CC(CC(C5)C3)C4)cc(O)c2[C@@H]2CC(CO)=CC[C@H]21 | 1.5

target: Cannabinoid receptor 1 (Rattus norvegicus, UniProt P20272); test: Displacement of [3H]CP-55940 from rat CB1 receptor expressed in rat brain membrane by competitive binding assay; assay type: cell membranes
Sequence (P20272 whole entry): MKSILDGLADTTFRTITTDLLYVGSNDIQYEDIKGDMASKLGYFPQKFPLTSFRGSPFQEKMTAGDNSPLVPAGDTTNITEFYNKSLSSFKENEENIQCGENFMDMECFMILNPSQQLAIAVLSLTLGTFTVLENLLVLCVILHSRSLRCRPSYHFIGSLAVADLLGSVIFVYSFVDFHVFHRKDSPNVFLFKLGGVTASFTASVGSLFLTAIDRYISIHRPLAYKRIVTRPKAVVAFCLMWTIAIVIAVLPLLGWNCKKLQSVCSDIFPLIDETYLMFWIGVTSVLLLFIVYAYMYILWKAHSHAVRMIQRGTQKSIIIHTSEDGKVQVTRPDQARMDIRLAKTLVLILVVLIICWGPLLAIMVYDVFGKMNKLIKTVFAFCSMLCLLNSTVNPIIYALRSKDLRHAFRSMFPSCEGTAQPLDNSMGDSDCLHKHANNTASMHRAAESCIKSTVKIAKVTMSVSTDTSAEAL

Structure (SMILES) | Ki [nM]
CC1(C)Oc2cc(C34CC5CC(CC(C5)C3)C4)cc(O)c2[C@@H]2C[C@H](CC#N)CC[C@H]21 | 48.7
CC1(C)Oc2cc(C34CC5CC(CC(C5)C3)C4)cc(O)c2[C@@H]2C[C@@H](CCO)CC[C@H]21 | 40.9
CC1(C)Oc2cc(C34CC5CC(CC(C5)C3)C4)cc(O)c2[C@@H]2C[C@@H](C=O)CC[C@H]21 | 48.2
CC1(C)Oc2cc(C34CC5CC(CC(C5)C3)C4)cc(O)c2[C@@H]2C[C@H](CCO)CC[C@H]21 | 8.6
CC1(C)Oc2cc(C34CC5CC(CC(C5)C3)C4)cc(O)c2[C@@H]2C[C@H](CC=O)CC[C@H]21 | 13.2
CC(C)(C)C(=O)OCC1=CC[C@@H]2[C@@H](C1)c1c(O)cc(C34CC5CC(CC(C5)C3)C4)cc1OC2(C)C | 16.5
CC1(C)Oc2cc(C34CC5CC(CC(C5)C3)C4)cc(O)c2[C@@H]2C[C@H](C=O)CC[C@H]21 | 52.9
CC1(C)Oc2cc(C34CC5CC(CC(C5)C3)C4)cc(O)c2[C@@H]2C[C@@H](CO)CC[C@H]21 | 30.1
CO/C=C\[C@@H]1CC[C@@H]2[C@@H](C1)c1c(O)cc(C34CC5CC(CC(C5)C3)C4)cc1OC2(C)C | 31
CC1(C)Oc2cc(C34CC5CC(CC(C5)C3)C4)cc(O)c2[C@@H]2CC(CO)=CC[C@H]21 | 7.2

target: Cannabinoid receptor 1 (Homo sapiens, UniProt P21554); test: Agonist activity at human CB1 receptor transfected in human U2OS cells assessed as beta-arrestin2-GFP aggregation after 40 mins; assay type: cell-based
Sequence (P21554 whole entry): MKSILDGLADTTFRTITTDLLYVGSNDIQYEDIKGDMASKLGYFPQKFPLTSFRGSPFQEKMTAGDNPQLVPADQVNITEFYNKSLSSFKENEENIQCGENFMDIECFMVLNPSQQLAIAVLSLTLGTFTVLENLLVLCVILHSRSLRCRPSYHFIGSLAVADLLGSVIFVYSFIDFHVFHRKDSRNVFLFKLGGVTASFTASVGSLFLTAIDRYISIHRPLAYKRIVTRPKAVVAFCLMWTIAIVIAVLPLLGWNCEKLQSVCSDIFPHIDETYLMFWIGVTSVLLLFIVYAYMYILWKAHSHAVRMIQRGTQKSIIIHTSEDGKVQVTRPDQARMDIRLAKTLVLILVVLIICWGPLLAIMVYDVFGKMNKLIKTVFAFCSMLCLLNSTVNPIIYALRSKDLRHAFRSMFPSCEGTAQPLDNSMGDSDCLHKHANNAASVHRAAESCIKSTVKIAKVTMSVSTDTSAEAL

Structure (SMILES) | EC50 [nM]
CC1(C)Oc2cc(C34CC5CC(CC(C5)C3)C4)cc(O)c2[C@@H]2CC(CO)=CC[C@H]21 | 230

target: Cannabinoid receptor 2 (Mus musculus, UniProt P47936); test: Displacement of [3H]CP-55940 from mouse CB2 receptor expressed in mouse spleen membrane by competitive binding assay; assay type: cell membranes
Sequence (P47936 whole entry): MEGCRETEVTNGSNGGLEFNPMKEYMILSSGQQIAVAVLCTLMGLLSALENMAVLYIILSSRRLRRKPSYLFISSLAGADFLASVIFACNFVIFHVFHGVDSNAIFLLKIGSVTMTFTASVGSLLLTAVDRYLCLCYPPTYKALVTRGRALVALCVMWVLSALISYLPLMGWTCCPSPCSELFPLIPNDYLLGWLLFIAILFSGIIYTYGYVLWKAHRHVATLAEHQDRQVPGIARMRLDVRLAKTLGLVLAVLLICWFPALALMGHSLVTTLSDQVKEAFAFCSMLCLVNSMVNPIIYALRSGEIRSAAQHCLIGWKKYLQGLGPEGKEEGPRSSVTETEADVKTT
Outline: (§1)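 Competition-equilibrium binding against [3H]CP-55,940 in rat brain membranes (CB1), mouse spleen membranes (mCB2), or membranes of HEK293 cells expressing hCB2. IC50 was obtained by nonlinear regression and converted to Ki. Ki is the mean of three independent experiments, each run in duplicate.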

Structure (SMILES) | Ki [nM]
CC1(C)Oc2cc(C34CC5CC(CC(C5)C3)C4)cc(O)c2[C@@H]2C[C@H](CC#N)CC[C@H]21 | 87
CC1(C)Oc2cc(C34CC5CC(CC(C5)C3)C4)cc(O)c2[C@@H]2C[C@@H](CCO)CC[C@H]21 | 21
CC1(C)Oc2cc(C34CC5CC(CC(C5)C3)C4)cc(O)c2[C@@H]2C[C@@H](C=O)CC[C@H]21 | 20.1
CC1(C)Oc2cc(C34CC5CC(CC(C5)C3)C4)cc(O)c2[C@@H]2C[C@H](CCO)CC[C@H]21 | 38.4
CC1(C)Oc2cc(C34CC5CC(CC(C5)C3)C4)cc(O)c2[C@@H]2C[C@H](CC=O)CC[C@H]21 | 34.3
CC(C)(C)C(=O)OCC1=CC[C@@H]2[C@@H](C1)c1c(O)cc(C34CC5CC(CC(C5)C3)C4)cc1OC2(C)C | 126
CC1(C)Oc2cc(C34CC5CC(CC(C5)C3)C4)cc(O)c2[C@@H]2C[C@H](C=O)CC[C@H]21 | 25.7
CC1(C)Oc2cc(C34CC5CC(CC(C5)C3)C4)cc(O)c2[C@@H]2C[C@@H](CO)CC[C@H]21 | 65.1
CO/C=C\[C@@H]1CC[C@@H]2[C@@H](C1)c1c(O)cc(C34CC5CC(CC(C5)C3)C4)cc1OC2(C)C | 90.3
CC1(C)Oc2cc(C34CC5CC(CC(C5)C3)C4)cc(O)c2[C@@H]2CC(CO)=CC[C@H]21 | 10.6

target: Cannabinoid receptor 2 (Homo sapiens, UniProt P34972); test: Displacement of [3H]CP-55940 from human CB2 receptor expressed in HEK293 cell membrane by competitive binding assay; assay type: cell membranes; outline: as §1
Sequence (P34972 whole entry): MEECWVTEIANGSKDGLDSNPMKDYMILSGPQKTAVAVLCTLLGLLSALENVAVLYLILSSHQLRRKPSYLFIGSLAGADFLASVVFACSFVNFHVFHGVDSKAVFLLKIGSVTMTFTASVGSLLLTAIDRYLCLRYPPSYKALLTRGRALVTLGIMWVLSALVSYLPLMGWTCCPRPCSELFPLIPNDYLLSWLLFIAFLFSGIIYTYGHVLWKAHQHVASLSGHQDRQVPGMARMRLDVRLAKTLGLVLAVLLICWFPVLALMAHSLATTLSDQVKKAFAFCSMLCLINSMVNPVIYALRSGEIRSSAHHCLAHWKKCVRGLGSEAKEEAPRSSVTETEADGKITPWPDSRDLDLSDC

Structure (SMILES) | Ki [nM]
CC1(C)Oc2cc(C34CC5CC(CC(C5)C3)C4)cc(O)c2[C@@H]2C[C@H](CC#N)CC[C@H]21 | 100
CC1(C)Oc2cc(C34CC5CC(CC(C5)C3)C4)cc(O)c2[C@@H]2C[C@@H](CCO)CC[C@H]21 | 365
CC1(C)Oc2cc(C34CC5CC(CC(C5)C3)C4)cc(O)c2[C@@H]2C[C@@H](C=O)CC[C@H]21 | 9
CC1(C)Oc2cc(C34CC5CC(CC(C5)C3)C4)cc(O)c2[C@@H]2C[C@H](CCO)CC[C@H]21 | 33.3
CC1(C)Oc2cc(C34CC5CC(CC(C5)C3)C4)cc(O)c2[C@@H]2C[C@H](CC=O)CC[C@H]21 | 11.2
CC(C)(C)C(=O)OCC1=CC[C@@H]2[C@@H](C1)c1c(O)cc(C34CC5CC(CC(C5)C3)C4)cc1OC2(C)C | 49.2
CC1(C)Oc2cc(C34CC5CC(CC(C5)C3)C4)cc(O)c2[C@@H]2C[C@H](C=O)CC[C@H]21 | 5.5
CC1(C)Oc2cc(C34CC5CC(CC(C5)C3)C4)cc(O)c2[C@@H]2C[C@@H](CO)CC[C@H]21 | 121
CO/C=C\[C@@H]1CC[C@@H]2[C@@H](C1)c1c(O)cc(C34CC5CC(CC(C5)C3)C4)cc1OC2(C)C | 67.2
CC1(C)Oc2cc(C34CC5CC(CC(C5)C3)C4)cc(O)c2[C@@H]2CC(CO)=CC[C@H]21 | 14

system: not listed separately; test: Selectivity ratio of Ki for human CB2 receptor to Ki for rat CB1 receptor

Structure (SMILES) | Ratio Ki
CC1(C)Oc2cc(C34CC5CC(CC(C5)C3)C4)cc(O)c2[C@@H]2C[C@H](CC#N)CC[C@H]21 | 2.1
CC1(C)Oc2cc(C34CC5CC(CC(C5)C3)C4)cc(O)c2[C@@H]2C[C@@H](CCO)CC[C@H]21 | 8.9
CC1(C)Oc2cc(C34CC5CC(CC(C5)C3)C4)cc(O)c2[C@@H]2C[C@@H](C=O)CC[C@H]21 | 0.2
CC1(C)Oc2cc(C34CC5CC(CC(C5)C3)C4)cc(O)c2[C@@H]2C[C@H](CCO)CC[C@H]21 | 3.9
CC1(C)Oc2cc(C34CC5CC(CC(C5)C3)C4)cc(O)c2[C@@H]2C[C@H](CC=O)CC[C@H]21 | 0.8
CC(C)(C)C(=O)OCC1=CC[C@@H]2[C@@H](C1)c1c(O)cc(C34CC5CC(CC(C5)C3)C4)cc1OC2(C)C | 3
CC1(C)Oc2cc(C34CC5CC(CC(C5)C3)C4)cc(O)c2[C@@H]2C[C@H](C=O)CC[C@H]21 | 0.1
CC1(C)Oc2cc(C34CC5CC(CC(C5)C3)C4)cc(O)c2[C@@H]2C[C@@H](CO)CC[C@H]21 | 4
CO/C=C\[C@@H]1CC[C@@H]2[C@@H](C1)c1c(O)cc(C34CC5CC(CC(C5)C3)C4)cc1OC2(C)C | 2.2
CC1(C)Oc2cc(C34CC5CC(CC(C5)C3)C4)cc(O)c2[C@@H]2CC(CO)=CC[C@H]21 | 1.9
